Data set [1] concerns Mycobacterium tuberculosis. The data set can be described thus: Antimicrobial activity against Mycobacterium tuberculosis H37Rv by microbroth dilution method. It is filed as functional. In general terms: Broth dilution looks for growth in wells or tubes with falling amounts of substance.
Data set [2] has as its system Enterococcus faecalis. The data set is described as follows: Antimicrobial activity against Enterococcus faecalis ATCC 33186 by microbroth dilution method. It is filed as functional.
The subject of data set [3] is Staphylococcus aureus. The data set can be described thus: Antimicrobial activity against methicillin-sensitive Staphylococcus aureus ATCC 29213 by microbroth dilution method. It is filed as functional.
The subject of data set [4] is Escherichia coli. The data set can be described thus: Antimicrobial activity against Escherichia coli K-12 by microbroth dilution method. It is filed as functional.
Data set [5] relates to Escherichia coli. The data set can be described thus: Antimicrobial activity against tolC-deficient Escherichia coli by microbroth dilution method. It is filed as functional.
Data set [6] relates to Staphylococcus aureus. The data set is described as follows: Antimicrobial activity against methicillin-resistant Staphylococcus aureus NRS 70 by microbroth dilution method. Format: functional.
Data set [7] relates to Klebsiella pneumoniae. The data set is described as follows: Antimicrobial activity against Klebsiella pneumoniae ATCC 33495 at >200 ug/ml by microbroth dilution method. Format: functional.
Data set [8] concerns Pseudomonas aeruginosa. The data set is described as follows: Antimicrobial activity against Pseudomonas aeruginosa PAO1 at >200 ug/ml by microbroth dilution method. It is filed as functional.
Data set [9] in a line: Solubility of the compound in DMEM/FBS medium. Format: physicochemical. The essentials: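 Solubility limit estimated from 2-fold serial dilutions in DMEM with 5% FBS kept overnight at 37 °C; highest concentration with no visible precipitate taken.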
The subject of data set [10] is Vero. The data set is described as follows: Cytotoxicity against african green monkey Vero cells assessed as reduction in cell viability by MTT assay. Format: cell-based. Particulars: Chlorocebus sabaeus. Summed up:
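Vero kidney epithelial cells (ATCC CCL-81) in DMEM/10% FBS, trypsinized, seeded near 10% confluence, left overnight to adhere; medium swapped for DMEM/FBS with 2-fold serial compound dilutions.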
For orientation: Tetrazolium assays rely on reduction of a dye to a coloured formazan, in cell work by metabolically active cells.

The nature of data set [11]: Selectivity index, ratio of CC50 for african green monkey Vero cells to IC50 for methicillin-resistant Staphylococcus aureus NRS 70. It is filed as functional. The essentials:
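Vero kidney epithelial cells were grown in DMEM/10% FBS, trypsinized, seeded at about 10% confluence and left overnight to adhere. They were then exposed to 2-fold serial compound dilutions in DMEM/FBS, and viability was read by MTT after overnight solubilization. SI = cytotoxic IC50 divided by MIC against MRSA.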

The subject of data set [12] is Staphylococcus aureus. The data set is described as follows: Bacteriostatic activity against Staphylococcus aureus Newman assessed as log reduction in bacterial cell count at 4 times MIC up to 24 hrs by time-kill assay relative to control. It is filed as functional.
Data set [13] deals with Staphylococcus aureus. The data set can be described thus: Disruption of membrane potential in Staphylococcus aureus Newman assessed as […] at 4 times MIC using DiOC2(3) probe by fluorescence assay. It is filed as functional. Summed up:
(§1)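 S. aureus Newman grown to OD600nm ≈ 0.3 in Mueller–Hinton II, stained with DiOC2(3) and run on flow cytometry; red/green fluorescence ratio gives membrane potential. CCCP positive control, vancomycin negative control.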

In data set [14] the test system is Staphylococcus aureus. The data set can be described thus: Disruption of membrane potential in Staphylococcus aureus Newman assessed as […] using DiOC2(3) probe by fluorescence assay. It is filed as functional. The essentials: as §1
Data set [15] in a line: Inhibition of purified recombinant Escherichia coli topoisomerase 1 assessed as relaxation of supercoiled plasmid DNA after 30 mins by electrophoretic analysis.
The target in data set [16] is DNA gyrase (Escherichia coli, UniProt P0AES4+P0AES6). The data set is described as follows: Inhibition of Escherichia coli DNA gyrase assessed as supercoiled plasmid DNA formation after 30 mins by electrophoretic analysis. It is filed as protein-complex assay.
Data set [17] is described as follows: Inhibition of Escherichia coli topoisomerase 4 assessed as inhibition of decatenation of catenated kinetoplast DNA after 30 mins by electrophoretic analysis.
Data set [18] deals with Staphylococcus aureus. The data set can be described thus: Bactericidal activity against Staphylococcus aureus Newman assessed as log reduction in bacterial cell count at 4 times MIC up to 24 hrs by time-kill assay relative to control. It is filed as functional.
In data set [19] the test system is Staphylococcus aureus. The data set can be described thus: Bactericidal activity against Staphylococcus aureus Newman assessed as log reduction in bacterial cell count at MIC up to 24 hrs by time-kill assay relative to control. Format: functional.
The test system of data set [20] is Staphylococcus aureus. The data set can be described thus: Antimicrobial activity against Staphylococcus aureus Newman. It is filed as functional.
The subject of data set [21] is Staphylococcus aureus. The data set can be described thus: Bactericidal activity against Staphylococcus aureus Newman assessed as log reduction in bacterial cell count at 4 times MIC at 6 hrs by time-kill assay relative to control. It is filed as functional.

Structures are written as SMILES. In brackets after ≈: the same amount, converted by molar mass. Activity calls are given as the source filed them.

Consider `O=C(/C=C/c1ccc(N2CCCCC2)cc1)c1ccc(O)cc1O`, for which the MIC in data set [1] was 100 µg/mL (≈ 309 µM); in [2], 25 µg/mL (≈ 77.3 µM); in data set [3] it was 3.13 µg/mL (≈ 9.68 µM); in data set [4], above 200 µg/mL; in [5], 12.5 µg/mL (≈ 38.7 µM); in [6], 3.13 µg/mL (≈ 9.68 µM). The minimum inhibitory concentration (MIC) in [7] and in [8] was above 200 µg/mL each time. Besides, the solubility in [9] stood at 100 µg/mL (≈ 309 µM). The IC50 in data set [10] is 16.7 µg/mL (≈ 51.6 µM); in [15], above 500 µM; in data set [16] it was above 1000 µM; in data set [17], 500 µM. Also, in data set [11], the “Selectivity Index” value came out at 5.3. Besides, the LCK result in data set [12] was “<=3”. In addition, the outcome in data set [13] was Active. In addition, in data set [14], the Activity entry was “Dose-dependent effect”.

For `CC(C)=CCCC(C)CC1CC(=O)c2c(O)cc(O)cc2O1` (configuration not stated), the minimum inhibitory concentration (MIC) was 200 µg/mL (≈ 657 µM) in data set [1]; 6.25 µg/mL (≈ 20.5 µM) in [2]; above 200 µg/mL in [4]; 1.56 µg/mL (≈ 5.13 µM) in data set [5]; 3.13 µg/mL (≈ 10.3 µM) in [6]; above 200 µg/mL in [7]. The MIC in [8] was above 200 µg/mL. Further, in data set [9], the solubility was above 200 µg/mL. Further, the half-maximal inhibitory concentration (IC50) in [10] came to 27 µg/mL (≈ 88.7 µM). The “Selectivity Index” value in data set [11] is given as 8.6. Further, in data set [13], the result was Active. The Activity result in data set [14] is “Dose-dependent effect”.

Consider `CC1(C)C2CC=C(/C=C/C(=O)c3ccc(O)cc3O)C1C2` (configuration not stated), for which the minimal inhibitory concentration (MIC) was 100 µg/mL (≈ 352 µM) in data set [1]; 3.13 µg/mL (≈ 11 µM) in data set [2]; 1.56 µg/mL (≈ 5.49 µM) in data set [3]; above 200 µg/mL in data set [4]; 1.56 µg/mL (≈ 5.49 µM) in data set [5]; 1.56 µg/mL (≈ 5.49 µM) in [6]. In addition, the MIC in [7] is above 200 µg/mL; in data set [8], above 200 µg/mL; in data set [20] it was 1.56 µg/mL (≈ 5.49 µM). Also, in data set [9], the solubility was above 200 µg/mL. Moreover, the results for the IC50 in [10], in data set [15] and in [17] were 6.9 µg/mL (≈ 24.3 µM), above 500 µM and 60 µM, respectively. Also, the “Selectivity Index” value in data set [11] came out at 4.4. For the same compound, the LCK in [18] is above 6; in data set [19], 3. Also, the outcome in data set [13] was Active. For the same compound, the Activity result in data set [14] was “Dose-dependent effect”.

In data set [20], `N#CC(C#N)=NNc1cccc(Cl)c1` [CARBONYL CYANIDE M-CHLOROPHENYLHYDRAZONE] returned an MIC of 6.25 µg/mL (≈ 30.5 µM).

As to `C=CCOc1ccccc1/C=C/C(=O)c1ccc(O)cc1O`, the MIC in [1] is 200 µg/mL (≈ 675 µM); in data set [2], 12.5 µg/mL (≈ 42.2 µM); in [3], 6.25 µg/mL (≈ 21.1 µM); in data set [4] it was above 200 µg/mL; in data set [5], 3.13 µg/mL (≈ 10.6 µM); in data set [6], 0.39 µg/mL (≈ 1.32 µM). Further, the minimum inhibitory concentration (MIC) in [7] and in [8] was above 200 µg/mL in each case. In data set [9], this compound registered a solubility above 200 µg/mL. Besides, the 50% inhibitory concentration (IC50) in [10] is 21.2 µg/mL (≈ 71.5 µM); in [15], above 500 µM; in data set [17], 250 µM. In data set [11], the “Selectivity Index” value is listed as 54.4. Besides, in [21], the LCK stood at 6.

Take `CCCCCCCC1CC(=O)c2c(O)cc(O)cc2O1` (configuration not stated): the MIC in data set [1] was 50 µg/mL (≈ 180 µM); in data set [2], 200 µg/mL (≈ 719 µM); in data set [3], 12.5 µg/mL (≈ 44.9 µM); in data set [4], above 200 µg/mL; in [5], 1.56 µg/mL (≈ 5.6 µM); in data set [6], 3.13 µg/mL (≈ 11.2 µM). The minimal inhibitory concentration (MIC) in [7] and in data set [8] was above 200 µg/mL throughout. Further, the concentration in solution in data set [9] (solubility) came to 150 µg/mL (≈ 539 µM). The IC50 is 33 µg/mL (≈ 119 µM) in [10], above 500 µM in [15], above 1000 µM in data set [16] and 120 µM in data set [17]. Further, in data set [11], the “Selectivity Index” value is listed as 10.5.

Turning to `CCCCCCOc1ccccc1/C=C/C(=O)c1ccc(O)cc1O`, the minimal inhibitory concentration (MIC) in data set [1] was above 200 µg/mL; in data set [2], 1.56 µg/mL (≈ 4.58 µM); in data set [3] it was 3.13 µg/mL (≈ 9.19 µM); in [4], above 200 µg/mL; in [5] it was above 200 µg/mL; in data set [6], 0.78 µg/mL (≈ 2.29 µM). Further, the MIC in data set [7] and in [8] was above 200 µg/mL throughout. In data set [9], this compound yielded a solubility above 200 µg/mL. The half-inhibitory concentration (IC50) in data set [10] is 7.2 µg/mL (≈ 21.2 µM); in data set [15], above 500 µM; in data set [16], above 1000 µM; in data set [17] it was 60 µM. Also, the “Selectivity Index” value in data set [11] is given as 9.2.

Regarding `CC[C@H](C)C(=O)c1c(O)cc(O)cc1OC/C=C(\C)CCC=C(C)C` [OLYMPICIN A], the MIC is above 200 µg/mL in [4], 1.56 µg/mL (≈ 4.5 µM) in data set [6], above 200 µg/mL in data set [7] and above 200 µg/mL in [8]. In addition, in data set [13], the result was Active. The Activity entry in data set [14] is “Dose-dependent effect”. For the same compound, the half-maximal inhibitory concentration (IC50) in [15] is above 500 µM; in data set [17], 30 µM.

Regarding `CN[C@H](CC(C)C)C(=O)N[C@H]1C(=O)N[C@@H](CC(N)=O)C(=O)N[C@H]2C(=O)N[C@H]3C(=O)N[C@H](C(=O)N[C@H](C(=O)O)c4cc(O)cc(O)c4-c4cc3ccc4O)[C@H](O)c3ccc(c(Cl)c3)Oc3cc2cc(c3O[C@@H]2O[C@H](CO)[C@@H](O)[C@H](O)[C@H]2O[C@H]2C[C@](C)(N)[C@H](O)[C@H](C)O2)Oc2ccc(cc2Cl)[C@H]1O` [VANCOMYCIN], the MIC in data set [2] is 0.78 µg/mL (≈ 0.538 µM); in [3] it was 0.39 µg/mL (≈ 0.269 µM); in data set [4], 100 µg/mL (≈ 69 µM); in data set [5], 100 µg/mL (≈ 69 µM); in [6] it was below 0.2 µg/mL; in [7] it was above 200 µg/mL. Besides, the MIC in [8] is above 200 µg/mL; in data set [20] it was 0.8 µg/mL (≈ 0.552 µM). In addition, the result in data set [13] was inactive.

A word on the MIC: it is the smallest concentration in the dilution series that meets the test's criterion for growth inhibition. As usually defined, the solubility is how much of the substance goes into solution per volume. For orientation: IC50 means the concentration that inhibits the measured activity by half.

The values are drawn from ChEMBL document CHEMBL3351381, “Synthesis, structure-activity relationship studies, and antibacterial evaluation of 4-chromanones and chalcones, as well as olympicin A and derivatives” (J Med Chem, 2014).
